Data as given in ChEMBL document CHEMBL4715807, “Development of Small Molecules with a Noncanonical Binding Mode to HIV-1 Trans Activation Response (TAR) RNA” (J Med Chem, 2016).
Activity calls are given as the source filed them. No cut-off for these calls is given here.

How the values were obtained:
[1] = Binding affinity to HIV1 25-2AP TAR by 2-AP based fluorescence assay; parameters: species or system Human immunodeficiency virus 1; conditions: read-out: Kd(app)
Procedure, shortened: (§1)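 2-AP-labelled TAR hairpin (U23 or U25 replaced) annealed at 95 °C 3 min, cooled ≥30 min, used at 1 μM in PBS pH 7.4 with compound added from DMSO, 30 min at room temperature with rocking. Fluorescence read at ex 310/em 365 nm, compound fluorescence subtracted, normalized to free RNA. Apparent Kd from nonlinear fit; highest concentration 400 μM; triplicates, ± SD.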

[2] = Binding affinity to HIV1 23-2AP TAR by 2-AP based fluorescence assay; parameters: species or system Human immunodeficiency virus 1; conditions: read-out: Kd(app); procedure, shortened: as §1
[3] = Binding affinity to HIV1 TAR by FRET based Tat/TAR displacement assay; parameters: species or system Human immunodeficiency virus 1
Procedure, shortened: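 Unlabeled TAR (100 nM) with 16-mer Tat peptide (N-terminal FAM, C-terminal TAMRA; 12 nM) in 50 mM Tris pH 7.4, 20 mM KCl, 0.01% Triton X-100, 5% DMSO; compound added and incubated 30 min at room temperature with rocking. Read at ex 485/em 590 nm. Controls: complex alone for 0% inhibition, peptide alone for 100%.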

[4] = system: Human immunodeficiency virus 1; experiment: Binding affinity to HIV1 TAR by NMR analysis
Procedure, shortened: (§2)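 NMR buffer: 20 mM d19-Bis-Tris pH 6.5, 10 mM NaCl, DSA reference, in D2O or 95% H2O/5% D2O. Ligand stocks 10 mM in d6-DMSO; free-ligand samples […], final DMSO 15%. RNA heated 90 °C 4 min, snap-cooled at −20 °C. 1D 1H with excitation sculpting; ligand line broadening with 10 μM TAR; TOCSY shift perturbations.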

[5] = system: Human immunodeficiency virus 1; experiment: Binding affinity to HIV1 TAR by TOCSY NMR analysis; procedure, shortened: as §2
[6] = system: Human immunodeficiency virus 1; experiment: Binding affinity to HIV1 TAR assessed as induction of chemical shift perturbations of TAR residues by NMR analysis; procedure, shortened: as §2
[7] = system: Human immunodeficiency virus 1; experiment: Effect on global topology of HIV-1 RNA 5'-UTR by SHAPE analysis
Procedure, shortened: (§3)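 RNA (5 pmol) heated to 90 °C 3 min, slowly cooled to 4 °C, in 50 mM Tris-HCl pH 8.0, 100 mM NaCl, 5 mM MgCl2, then 37 °C for 15 min. Ligand added to final 5 or 0.5 μM, 10 min at room temperature. 1M7 at final 3.5 mM (DMSO alone for control), 37 °C 5 min. Primer extension with SuperScript III, capillary electrophoresis; control peak areas subtracted.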

[8] = system: Human immunodeficiency virus 1; experiment: Binding affinity to HIV-1 TAR RNA 5'-UTR assessed as induction of chemical reactivity by SHAPE analysis; procedure, shortened: as §3
[9] = system: Human immunodeficiency virus 1; experiment: Binding affinity to HIV-1 TAR RNA 5'-UTR assessed as decrease in 1M7 reactivity for residue U25 within TAR bulge and U31, G33 and A35 within apical loop by SHAPE analysis; procedure, shortened: as §3
[10] = system: Human immunodeficiency virus 1; experiment: Binding affinity to HIV-1 TAR RNA 5'-UTR assessed as 1M7 reactivity reduction throughout TAR with residues U13-14, C19, and G32 by SHAPE analysis; procedure, shortened: as §3

SMILES | Kd [1] [µM] | Kd [2] [µM] | IC50 [3] [µM] | Activity [4] | Activity [5] | Activity [6] | Activity [7] | Activity [8] | Activity [9] | Activity [10]
Cc1ccc2c(n1)sc1c(=O)n(-c3cccc(C(F)(F)F)c3)c(=O)[nH]c12 | > 400 | > 400 | > 400 | – | – | – | – | – | – | –
Cc1cnc2sc(C(=O)Nc3cccc(C(F)(F)F)c3)c(N)c2c1 | 48.5 | 55.4 | > 400 | – | – | – | – | – | – | –
Cc1ccc2c(N)c(C(=O)Nc3ccccn3)sc2n1 | 50.3 | 64.3 | > 400 | – | – | – | – | – | – | –
Nc1c(-c2nnc(-c3cccc(C(F)(F)F)c3)o2)sc2ncccc12 | 50.2 | 44.1 | 37.6 | – | – | – | – | – | – | –
Cc1ccc2c(N)c(S(=O)(=O)Nc3cccc(F)c3)sc2n1 | > 400 | > 400 | > 400 | inactive | – | – | – | – | – | –
Cc1ccc2c(N)c(S(=O)(=O)Nc3cccc(C(F)(F)F)c3)sc2n1 | > 400 | > 400 | > 400 | – | – | – | – | – | – | –
Cc1ccc2c(N)c(-c3nnc(-c4ccccc4)o3)sc2n1 | 44.6 | 56.9 | > 300 | – | – | – | – | – | – | –
Cc1ccc2c(N)c(-c3nc(-c4cccc(C(F)(F)F)c4)no3)sc2n1 | 47.7 | 46 | 45.1 | – | – | – | – | – | – | –
Cc1ccc2c(N)c(-c3nnc(-c4cccc(Cl)c4)o3)sc2n1 | 42.5 | 45.6 | > 400 | – | – | – | – | – | – | –
Cc1ccc2cc(C(=O)Nc3cccc(C(F)(F)F)c3)sc2n1 | > 400 | > 400 | > 400 | – | – | – | – | – | – | –
Cc1ccc2c(N)c(-c3nnc(-c4cccc(C(F)(F)F)c4)o3)sc2n1 | 49.1 | 75 | 40.1 | – | – | – | inactive | Active | – | Active
Cc1ccnc2sc(C(=O)Nc3cccc(C(F)(F)F)c3)c(N)c12 | 66.5 | 94.1 | > 400 | – | – | – | – | – | – | –
Cc1ccc2c(N)c(C(=O)Nc3cccnc3)sc2n1 | 68 | 89.5 | > 400 | – | – | – | – | – | – | –

Other lines, results leading:

Kd [1] [µM] | Kd [2] [µM] | IC50 [3] [µM] | Activity [4] | Activity [5] | Activity [6] | Activity [7] | Activity [8] | Activity [9] | Activity [10] | SMILES
40 | 51.1 | > 400 | Active | Active | Dose-dependent effect | inactive | Active | Active | – | Cc1ccc2c(N)c(C(=O)Nc3ccncc3)sc2n1
90.1 | > 400 | 90.4 | – | – | – | – | – | – | – | Cc1ccc2c(N)c(C(=O)Nc3ccccc3C(F)(F)F)sc2n1
43.3 | 107 | > 400 | – | – | – | – | – | – | – | CC(C)c1ccc2c(N)c(C(=O)Nc3cccc(C(F)(F)F)c3)sc2n1
47.7 | 54.1 | > 400 | – | – | – | – | – | – | – | Cc1ccc2c(N)c(C(=O)Nc3cccc(C(F)(F)F)c3)sc2n1
75.3 | 84.1 | 87 | – | – | – | – | – | – | – | Cc1ccc2c(N)c(C(=O)Nc3ccc(C(F)(F)F)cc3)sc2n1
66.4 | 69.4 | > 400 | – | – | – | – | – | – | – | Cc1ccc2c(N)c(C(=O)NCc3cccc(C(F)(F)F)c3)sc2n1
